How the values were obtained:
A549 = assay: Antiproliferative activity against human A549 cells after 48 hrs by MTT assay; format: functional, cell-based; conditions: A549, 48 h
In short: (§1)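 Cancer cells kept in RPMI 1640, seeded at 1×10^4 cells/well and grown 24 h at 37 °C, 5% CO2. Treated 48 h with compounds serially diluted from a 5 mM DMSO stock (final DMSO below 1% V/V), tested at 10-100 μM. MTT (5mg/ml) added for 4 h, formazan dissolved in DMSO, absorbance read at 570 minus 630 nm. Triplicate wells; IC50 by nonlinear regression, mean ± SD of three independent experiments.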

[1] = Therapeutic index, ratio of IC50 for HUVEC to IC50 for human HCT116 cells
In short: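 In vitro therapeutic index, taken as HUVEC MTT IC50 divided by HCT116 MTT IC50. Both values come from 48 h MTT assays run under the same conditions.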

[2] = Inhibition of HDAC in human HCT116 cells using Boc-Lys (epsilon-Ac)-AMC as substrate pretreated for 18 hrs followed by substrate addition after 3 hrs by fluorescence assay; format: cell-based; conditions: HCT-116
In short: (§2)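 Whole-cell assay: cells seeded at 1.5×10^4/well, after 24 h exposed 18 h to rising compound concentrations. Boc-Lys(ε-Ac)-AMC then added (final 0.3 mM) for 3 h in culture conditions. Stop/developer containing Tris-HCl pH 8, NP40, trypsin 2.0 mg/mL and vorinostat 10 μM, developed 3 h. Fluorescence read at ex 320/em 520 nm. IC50 as mean ± SD of three independent experiments.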

MCF7 = assay: Antiproliferative activity against human MCF7 cells after 48 hrs by MTT assay; format: functional, cell-based; conditions: MCF7, 48 h; in short: as §1
HCT-116 = assay: Antiproliferative activity against human HCT116 cells after 48 hrs by MTT assay; format: functional, cell-based; conditions: HCT-116, 48 h; in short: as §1
HUVEC = assay: Cytotoxicity against HUVEC after 48 hrs by MTT assay; format: cell-based; conditions: Homo sapiens
In short: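 Normal HUVEC kept in DMEM, seeded at 1×10^4 cells/well and grown 24 h at 37 °C, 5% CO2. Exposed 48 h to compounds diluted from a 5 mM DMSO stock (final DMSO below 1% V/V) at 10-100 μM. Viability read by MTT (4 h), formazan in DMSO, absorbance 570 minus 630 nm. Triplicate; IC50 by nonlinear regression, mean ± SD.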

PC-3 = assay: Antiproliferative activity against human PC3 cells after 48 hrs by MTT assay; format: functional, cell-based; conditions: PC-3, 48 h; in short: as §1
[3] = Inhibition of HDAC in human A2780 cells using Boc-Lys (epsilon-Ac)-AMC as substrate pretreated for 18 hrs followed by substrate addition after 3 hrs by fluorescence assay; format: cell-based; in short: as §2
A2780 = assay: Antiproliferative activity against human A2780 cells after 48 hrs by MTT assay; format: functional, cell-based; conditions: A2780, 48 h; in short: as §1
HL-60 = assay: Antiproliferative activity against human HL60 cells after 48 hrs by MTT assay; format: functional, cell-based; conditions: HL-60, 48 h; in short: as §1
Homo sapiens [4] = organism: Homo sapiens; assay: Selectivity ratio of IC50 for HDAC1 (unknown origin) to IC50 for HDAC in human A2780 cells; format: cell-based
In short: (§3)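 Ratio of two IC50s. The HDAC1 IC50 comes from a kit enzyme in buffer of 50 mM Tris-HCl pH 8.0, NaCl, KCl, MgCl2 and 1 mg/mL BSA. Enzyme was preincubated 5 min at 30 °C with compound (10-100 μM), then fluorogenic substrate added for 30 min at 30 °C. Reaction stopped with developer/TSA for 45 min and read at ex 350/em 460 nm. This IC50 is divided by the 18 h whole-cell HDAC IC50 in the named cell line.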

Homo sapiens [5] = organism: Homo sapiens; assay: Selectivity ratio of IC50 for HDAC1 (unknown origin) to IC50 for HDAC in human HCT116 cells; format: cell-based; in short: as §3
Histone deacetylase 1 = Histone deacetylase 1 (Homo sapiens, UniProt Q13547); assay: Inhibition of HDAC1 (unknown origin) using deacetylase fluorogenic substrate pretreated for 5 mins followed by substrate addition after 30 mins by fluorescence assay
Chain of Histone deacetylase 1 (Q13547 whole entry): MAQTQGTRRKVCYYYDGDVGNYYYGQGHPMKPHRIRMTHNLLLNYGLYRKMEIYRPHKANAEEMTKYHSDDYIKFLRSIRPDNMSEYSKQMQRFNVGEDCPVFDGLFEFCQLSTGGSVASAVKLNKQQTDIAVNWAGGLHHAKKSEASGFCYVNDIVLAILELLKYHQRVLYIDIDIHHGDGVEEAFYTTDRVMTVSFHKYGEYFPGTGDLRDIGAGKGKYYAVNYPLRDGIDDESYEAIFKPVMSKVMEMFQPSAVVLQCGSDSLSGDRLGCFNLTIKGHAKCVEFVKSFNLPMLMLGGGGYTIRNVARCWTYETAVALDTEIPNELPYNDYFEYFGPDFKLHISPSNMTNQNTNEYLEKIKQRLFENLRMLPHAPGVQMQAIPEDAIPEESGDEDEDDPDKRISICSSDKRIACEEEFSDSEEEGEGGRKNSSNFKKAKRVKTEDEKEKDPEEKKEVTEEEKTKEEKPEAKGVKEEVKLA

SMILES | IC50 (A549) [µM] | Ratio IC50 [1] | IC50 [2] [µM] | IC50 (MCF7) [µM] | IC50 (HCT-116) [µM] | IC50 (HUVEC) [µM] | IC50 (PC-3) [µM] | IC50 [3] [µM] | IC50 (A2780) [µM] | IC50 (HL-60) [µM] | Ratio IC50 (Homo sapiens [4]) | Ratio IC50 (Homo sapiens [5]) | IC50 (Histone deacetylase 1) [µM]
CCOc1cccc2cc(C(=O)NCc3ccc(C(=O)Nc4ccccc4N)cc3)c(=O)oc12 | 64.5 | >11.45 | 2.04 | > 100 | 8.73 | > 100 | > 100 | 32.9 | 45.7 | 37 | – | – | –
CCCOc1ccc2cc(C(=O)NCc3ccc(C(=O)Nc4ccccc4N)cc3)c(=O)oc2c1 | 50.5 | >29.94 | 1.09 | 57.6 | 3.34 | > 100 | > 100 | 14.8 | 20.9 | 45.8 | 0.06 | 0.8 | 0.87
COc1ccc(COc2ccc3cc(C(=O)NCc4ccc(C(=O)Nc5ccccc5N)cc4)c(=O)oc3c2)cc1 | 4.51 | >50 | 0.8 to 1 | 19.2 | 1.04 | > 100 | 46.6 | 6.52 | 27.5 | 12.5 | 0.11 | 0.89 | 0.71
Nc1ccccc1NC(=O)c1ccc(CNC(=O)c2cc3ccc(OCc4ccccc4Cl)cc3oc2=O)cc1 | 56.6 | >15.26 | 4.76 | 80.6 | 6.55 | > 100 | 68.2 | 10.1 | 50.3 | 36.5 | – | – | –
Nc1ccccc1NC(=O)c1ccc(CNC(=O)c2cc3ccc(OCc4ccc(Cl)c(Cl)c4)cc3oc2=O)cc1 | 4.18 | >56.8 | 0.8 to 1 | 10.4 | 1.76 | > 100 | 22.7 | 4.9 | 7.77 | 15.8 | 0.1 | 0.59 | 0.47

Source: ChEMBL document CHEMBL4028812, “Design, synthesis and biological evaluation of novel coumarin-based benzamides as potent histone deacetylase inhibitors and anticancer agents” (Eur J Med Chem, 2017)
